rCAG binder: r(CAG) repeat RNA binding. inhibition, % at 3 µM. TO-PRO-1 dye displacement fluorescence. 370,000 compounds, 1.3% hits. AID 651821;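 active = inhibition above the plate cutoff, the mean of all test compounds on that plate plus 3 SD, cut at about 35% in these data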;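 also: 0% = DMSO alone and 100% = 100 µM mitoxantrone as full dye displacement; higher means more dye released from RNA so lower well fluorescence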
HCV core dimer: HCV core protein dimerization inhibition; TR-FRET GST/Flag-core106 dimerization, 1536-well; inhibition, % at 5 µM; 300,000 compounds, 0.33% hits; AID 1899;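 active = inhibition above the mean of all tested compounds plus 3 SD, set per screening campaign, cut at about 45% in these data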
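System: GST-tagged and Flag-tagged HCV core protein residues 1-106 / Input: core106 proteins, GST 13.5 nM and Flag 17 nM / Buffer or medium: KF-containing HEPES buffer, pH 7.45, DTT, CHAPS, BSA / Probe or stimulus: Eu-anti-GST and XL665-anti-Flag labelled anti-tag antibodies / Schedule: 4 h, 22.5 °C incubation / Technique: TR-FRET 671 and 617 nm emission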
NadD inh: inhibitors of Staphylococcus aureus NadD; AID 602399; purified NadD enzyme, colorimetric absorbance read-out; inhibition, % at 20 µM; 360,000 compounds, 0.78% hits; in the data active = inhibition above about 26%
ABHD5 PLIN5 PPI: ABHD5-PLIN5 protein interaction inhibition. Q00G26+Q8WTS1. Split G. princeps luciferase complementation, luminescence, 4 h. inhibition, % at 4 µM. 360,000 compounds, 0.78% hits;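 active = inhibition above the mean inhibition across every tested compound plus 3 SD, cut at about 22% in these data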;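 also: 0% = DMSO only wells and the 100% control is not disclosed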
NadD conf: confirmation of Staphylococcus aureus NadD inhibitors; shares compounds with NadD inh; purified S. aureus NadD, colorimetric enzyme assay; inhibition, % at 20 µM; 2,000 compounds, 13% hits; AID 624309; in the data active = inhibition mostly above about 42%, no sharp cut-off; inactive = mostly below about 42%
Active calls of the source: *; / = no result given. Rows were chosen to be rich in hits. Some 2.6% of all compounds tested hit in one or more screens of this group.

SMILES	rCAG binder	HCV core dimer	NadD inh	ABHD5 PLIN5 PPI	NadD conf
Cc1cccc(C)c1NC(=O)C1(C)CCC(=O)N1CCCn1ccnc1 (centres undefined)	2	/	-6	2	/
CC(=O)Nc1ccc2c(O)cc(S(=O)(=O)O)cc2c1	2	/	-1	-1	/
COc1ncnc2c1ncn2CCCNCc1ccco1	1	/	7	0	/
COc1cc(NC(=O)COc2ccc(Cl)cc2)ccc1-c1cc2ccccc2oc1=O	15	33	38*	-11	5
COc1ccc(C2=NN(C(=O)CSc3nc(=O)n4cccc(C)c4n3)C(c3ccc(C)cc3)C2)cc1 (centres undefined)	4	35	36*	-5	9
NS(=O)(=O)c1ccc(CCNC(=O)c2ccc(Cl)c(S(=O)(=O)NCc3ccco3)c2)cc1	9	/	-3	5	/
Cc1cc(N2CCN(c3nc(-c4ccc([N+](=O)[O-])cc4)cs3)CC2)c2ccccc2n1	4	14	28*	4	-13
O=C(O/N=C\c1ccc(N2CCCCC2)c([N+](=O)[O-])c1)c1ccc(Cl)cc1Cl	6	10	-3	-4	/
Cc1ccc2[nH]c(=O)c(C3C(C#N)=C(N)Oc4c3ccc3cccnc43)cc2c1 (centres undefined)	17	9	45*	7	21
CCOc1ccc(C(=O)Nc2nnc(NC(=S)Nc3ccccc3)s2)cc1	27	20	35*	-2	11
COc1ccccc1CNc1nc(Nc2cccc(-c3cnco3)c2)c2sccc2n1	8	/	40*	8	15
N#C/C(=C/c1ccc(N2CCCCC2)o1)C(=O)Nc1ccc(Cl)cc1	-19	-12	-3	9	/
CCOc1ccc2oc(C(=O)OCC(=O)N(CC(C)C)c3c(N)n(Cc4ccccc4)c(=O)[nH]c3=O)c(C)c2c1	16	/	40*	0	34
Nc1ccc2c(c1)C/C(=C/c1ccco1)C2=O	32	94*	31*	9	8
COCCNC(=O)c1cc2c(c(-c3cccc(-c4cc5ccccc5o4)c3)n1)[C@H](CCO)N(S(=O)C(C)(C)C)C2 (some centres undefined)	10	/	3	11	/
COC(=O)C1CN(Cc2cn(Cc3ccc(C)cc3)nn2)CCS(=O)(=O)N1Cc1ccccc1 (centres undefined)	-1	/	/	/	/
S=c1[nH]nc(-c2cccs2)n1/N=C/c1cn(-c2ccccc2)nc1-c1cccs1	1	17	28	4	/
COC(=O)c1sc(N2C(=O)C(O)=C(C(=O)c3ccc(C)o3)C2c2ccco2)nc1C (centres undefined)	16	-6	0	1	/
Cc1ccc(Cn2c(/C=C/c3ccco3)nc3ccccc32)cc1	5	9	32*	17	41
Cc1ccc(NC(=O)CN2C(=O)S/C(=C\c3cccn3-c3cccc(C(=O)O)c3)C2=O)c(C)c1	/	23	40*	8	5
Cc1cccc(NC(=O)CNC(=O)[C@@H](Cc2ccccc2)NC(=O)[C@H]2O[C@@H](n3ccc(N)nc3=O)[C@H](O)[C@@H]2O)c1C	0	/	/	/	/
O=C(NCCN1CCOCC1)c1ccc(Cl)c(Cl)c1	3	1	-4	-6	/
COc1ccccc1C(=O)NCCC(=O)N1CC=C(c2ccccc2)CC1	-4	4	42*	24*	8
O=C(CSc1nnc(SCc2ccccc2)s1)N/N=C/c1c(Cl)cccc1Cl	2	1	-10	-2	/
COc1ccc(CCn2c(C)cc(C(=O)COC(=O)c3cnccn3)c2C)cc1	2	13	-1	4	/
SMILES	rCAG binder	HCV core dimer	NadD inh	ABHD5 PLIN5 PPI	NadD conf
Cc1cc2cc(CNC(=S)Nc3ccc(OC(F)(F)F)cc3)ccc2[nH]1	26	-10	32*	-5	-1
COc1ccc(/C=C(\C#N)c2nc3ccc(C)cc3[nH]2)cc1Oc1ccc(C(F)(F)F)cc1[N+](=O)[O-]	7	17	32*	1	-20
Cc1c(CC(=O)O)c(=O)oc2cc(OCc3nn[nH]n3)ccc12	0	0	2	-1	/
COc1cc(NS(=O)(=O)c2ccc(NC(=S)NC(=O)c3sc4cc(F)ccc4c3Cl)cc2)nc(OC)n1	17	13	35*	-6	24
O=Nc1ccc(O)c2ncccc12	-2	-13	-1	-3	/
CC(C)(C)OC(=O)NCc1ccc(NC(=O)c2nc[nH]c2C(=O)N[C@@H](Cc2ccccc2)C(=O)OC(C)(C)C)cc1	6	11	30*	-10	-2
O=C(C(=O)N1CCC(CNS(=O)(=O)c2ccccc2OC(F)(F)F)CC1)c1cc2ccccc2o1	3	/	/	/	/
Cc1c([N+](=O)[O-])cc(N2C(=O)C=CC2=O)cc1[N+](=O)[O-]	/	/	42*	0	57*

Screens from PubChem.
